Assay results published in ChEMBL document CHEMBL4406846, “Development of novel multipotent compounds modulating endocannabinoid and dopaminergic systems” (Eur J Med Chem, 2019).
Values after ≈ are worked out from the molar mass of the structure shown. Active and inactive are the calls of the source. No cut-off for these calls is given here.

Key:
[1] = molecular target: T1, Fatty-acid amide hydrolase 1 (Mus musculus, UniProt O08914); assay: Inhibition of FAAH in mouse brain membranes using [14C]-AEA as substrate incubated for 15 mins by scintillation counting method; type: cell membranes
T1 sequence (O08914 whole entry): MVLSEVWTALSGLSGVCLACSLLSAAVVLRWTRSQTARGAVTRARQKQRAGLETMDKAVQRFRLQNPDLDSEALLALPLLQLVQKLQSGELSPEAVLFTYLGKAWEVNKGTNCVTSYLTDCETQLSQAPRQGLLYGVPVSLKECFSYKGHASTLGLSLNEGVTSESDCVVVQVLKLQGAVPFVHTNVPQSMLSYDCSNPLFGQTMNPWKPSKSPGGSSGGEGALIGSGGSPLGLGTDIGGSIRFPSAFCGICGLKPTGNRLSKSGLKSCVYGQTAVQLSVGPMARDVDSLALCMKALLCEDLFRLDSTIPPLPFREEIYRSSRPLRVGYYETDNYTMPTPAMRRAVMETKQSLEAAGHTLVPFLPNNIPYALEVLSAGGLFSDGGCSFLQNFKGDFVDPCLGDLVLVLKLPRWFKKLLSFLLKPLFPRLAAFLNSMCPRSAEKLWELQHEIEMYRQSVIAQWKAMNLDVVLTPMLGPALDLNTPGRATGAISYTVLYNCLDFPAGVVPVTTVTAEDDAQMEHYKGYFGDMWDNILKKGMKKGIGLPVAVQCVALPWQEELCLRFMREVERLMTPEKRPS

[2] = molecular target: T1, Fatty-acid amide hydrolase 1; assay: Inhibition of FAAH in mouse brain membranes assessed as inhibitory constant using [14C]-AEA as substrate incubated for 15 mins by scintillation counting method; type: cell membranes
Procedure, shortened: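 Mouse brain incubated with 10 μM [¹⁴C]AEA at 37 °C for 15 min, pH 9.0, compound added to the medium. Stopped with chloroform/methanol 2:1; [¹⁴C]ethanolamine released into the aqueous phase measured. Mean of at least three experiments.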

D(2) dopamine receptor = D(2) dopamine receptor (Homo sapiens, UniProt P14416); assay: Displacement of [3H]-spiperone from human D2 receptor expressed in CHO cells co-expressing Galpha16 incubated for 120 mins by liquid scintillation counting method; type: cell-based
Procedure, shortened: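 Membranes from CHO cells expressing hD2 with Gα16; 2 μg protein/well, 0.08 nM [³H]-spiperone final, 23 °C for 120 min. Stopped by rapid filtration on PEI-soaked GF/B filters, bound radioactivity counted; Ki by Cheng-Prusoff; at least three experiments.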

D(3) dopamine receptor = D(3) dopamine receptor (Homo sapiens, UniProt P35462); assay: Displacement of [3H]-spiperone from human D3 receptor expressed in CHO cells co-expressing Galpha16 incubated for 120 mins by liquid scintillation counting method; type: cell-based
[3] = molecular target: Voltage-gated inwardly rectifying potassium channel KCNH2 (Homo sapiens, UniProt Q12809); assay: Inhibition of human ERG expressed in HEK293 cells […] by patch clamp assay; type: cell-based
Procedure, shortened: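 HEK293 cells stably expressing hERG under a tetracycline-inducible promoter (10 μg/mL tetracycline for 24, 48 or 72 h). Automated patch clamp, tail current; 0.1, 1 and 10 μM in 0.1% DMSO after 3 min vehicle, 5 min exposure. Residual current vs vehicle gives % inhibition; IC50 estimated; at least two cells.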

[4] = molecular target: Cannabinoid receptor 1 (Mus musculus) (UniProt P47746); assay: Displacement of [3H]CP55, 940 from mouse brain membrane CB1 receptor
Procedure, shortened: (§1)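 Mouse brain membrane fraction (18000×g pellet) in 50 mM Tris-HCl, 2 mM Tris-EDTA, 3 mM MgCl2, pH 7.4. Rapid filtration binding with the agonist [³H]CP55,940; nonspecific binding defined with 1 μM unlabelled agonist; compound added directly to the incubation.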

[5] = molecular target: Cannabinoid receptor 2 (Mus musculus) (UniProt P47936); assay: Displacement of [3H]CP55, 940 from mouse brain membrane CB2 receptor; procedure, shortened: as §1
[6] = molecular target: T2, Monoglyceride lipase (Mus musculus) (UniProt O35678); assay: Inhibition of MAGL in mouse brain assessed as release of [3H]glycerol using [3H]-2-OG as substrate incubated for 30 mins by scintillation counting method; type: tissue-based
T2 sequence (whole entry): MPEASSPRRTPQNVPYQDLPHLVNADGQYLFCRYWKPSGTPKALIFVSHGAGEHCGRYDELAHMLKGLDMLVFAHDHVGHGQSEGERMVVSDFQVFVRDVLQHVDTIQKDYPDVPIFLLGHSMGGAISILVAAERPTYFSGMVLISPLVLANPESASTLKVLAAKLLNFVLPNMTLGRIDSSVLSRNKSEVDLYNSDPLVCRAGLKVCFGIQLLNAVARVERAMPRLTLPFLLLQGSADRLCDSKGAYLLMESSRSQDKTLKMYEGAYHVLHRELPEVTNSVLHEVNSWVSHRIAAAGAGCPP
Procedure, shortened: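 Mouse brain homogenised in 50 mM sodium phosphate pH 8.0 with 0.32 M sucrose, spun sequentially up to 100,000×g. Final supernatant incubated with 10 μM [³H]2-OG at 37 °C for 30 min; stopped with chloroform/methanol and aqueous [³H]glycerol scintillation-counted.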

[7] = Solubility of compound in DMSO at pH 3 incubated for […] by HPLC/UV/DAD analysis; type: physicochemical
Procedure, shortened: (§2)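 10 mM DMSO stock diluted to 250 μM (2.5% DMSO) in 50 mM acetic acid (pH 3.0) or 50 mM PBS (pH 7.4). Shaken 24 h at 25 °C, filtered, diluted 1:2 and quantified by HPLC-UV at 254 nm against a 250 μM standard; triplicate average.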

[8] = Solubility of compound in DMSO at pH 7.4 incubated for […] by HPLC/UV/DAD analysis; type: physicochemical; procedure, shortened: as §2
[9] = Chemical stability of compound in DMSO assessed as remaining compound at pH 3 incubated for 24 hrs by HPLC/UV/DAD analysis; type: physicochemical; settings: read-out: Stability
Procedure, shortened: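 Samples at 250 μM (2.5% DMSO) in 50 mM acetic acid, pH 3.0, held 24 h at 25 °C. HPLC/UV/DAD peak area at 254 nm after 24 h divided by area at T0 × 100; triplicate average.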

NIH3T3 = assay: Cytotoxicity against mouse NIH/3T3 cells assessed as cell viability incubated for 24 hrs by neutral red uptake based assay; settings: NIH3T3, 24 h
Procedure, shortened: (§3)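 NIH3T3 or U-373-MG cells grown in DMEM with 10% FCS at 37 °C, 5% CO2; compound from DMSO stock diluted in complete medium, 4–100 μM, 24 h. Viability by Neutral Red Uptake (3 h NR loading, acetic acid/ethanol extraction, A540), normalised to % control; IC50 reported. Three experiments in six replicates, Student's t test.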

U373 MG = assay: Cytotoxicity against human U373MG cells assessed as cell viability incubated for 24 hrs by neutral red uptake based assay; design: species or system U-373MG ATCC; procedure, shortened: as §3
[10] = Metabolic stability in rat liver microsomes assessed as apparent decay constant at 5 uM incubated for 60 mins by UV-Vis spectrophotometry; type: ADME, Microsome; settings: 1 h
[11] = Metabolic stability in rat liver microsomes assessed as intrinsic clearance at 5 uM incubated for 60 mins by UV-Vis spectrophotometry; type: ADME, Microsome; settings: read-out: CLH
[12] = Metabolic stability in rat liver microsomes assessed as half life at 5 uM incubated for 60 mins by UV-Vis spectrophotometry; type: ADME, Microsome
[13] = Metabolic stability in human liver microsomes assessed as apparent decay constant at 5 uM incubated for 60 mins by UV-Vis spectrophotometry; type: ADME, Microsome; settings: 1 h
[14] = Metabolic stability in human liver microsomes assessed as intrinsic clearance at 5 uM incubated for 60 mins by UV-Vis spectrophotometry; type: ADME, Microsome; settings: read-out: CLH
[15] = Metabolic stability in human liver microsomes assessed as half life at 5 uM incubated for 60 mins by UV-Vis spectrophotometry; type: ADME, Microsome
IMR-32 [16] = assay: Cytotoxicity against human IMR32 cells at 0.1 to 50 uM incubated for 24 hrs by LDH release assay; type: cell-based; settings: imr-32, 24 h
Procedure, shortened: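 IMR 32 cells exposed 24 h to 0.1, 0.5, 1, 5, 10 and 50 μM; LDH release expressed as percent of maximal release from Triton X-100-treated cells (100%). Samples run at least in triplicate, mean ± SD.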

IMR-32 [17] = assay: Antiinflammatory activity in human IMR32 cells assessed as reduction in LPS-induced NF-kappaB-DNA binding at 0.5 and 1 uM preincubated for 24 hrs followed by LPS stimulation and measured after 30 mins by ELISA; type: functional, cell-based
Procedure, shortened: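 IMR 32 cells pre-treated 24 h at 0.5 and 1 μM, then challenged with 100 μg/mL LPS for 30 min; NF-κB p65 binding of nuclear extracts to the DNA consensus sequence measured. Mean ± SEM of 3 independent experiments.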

IMR-32 [18] = assay: Antiinflammatory activity in human IMR32 cells assessed as reduction in LPS-induced NF-kappaB-DNA binding at 0.5 and 1 uM preincubated for 24 hrs followed by LPS stimulation and measured after 30 mins by immunoblot analysis; type: functional, cell-based
[19] = Retention time of compound in human liver microsomes incubated for 30 mins by HPLC analysis; type: ADME, Microsome; settings: 0.5 h

Voltage-gated inwardly rectifying potassium channel KCNH2, sequence (Q12809 whole entry): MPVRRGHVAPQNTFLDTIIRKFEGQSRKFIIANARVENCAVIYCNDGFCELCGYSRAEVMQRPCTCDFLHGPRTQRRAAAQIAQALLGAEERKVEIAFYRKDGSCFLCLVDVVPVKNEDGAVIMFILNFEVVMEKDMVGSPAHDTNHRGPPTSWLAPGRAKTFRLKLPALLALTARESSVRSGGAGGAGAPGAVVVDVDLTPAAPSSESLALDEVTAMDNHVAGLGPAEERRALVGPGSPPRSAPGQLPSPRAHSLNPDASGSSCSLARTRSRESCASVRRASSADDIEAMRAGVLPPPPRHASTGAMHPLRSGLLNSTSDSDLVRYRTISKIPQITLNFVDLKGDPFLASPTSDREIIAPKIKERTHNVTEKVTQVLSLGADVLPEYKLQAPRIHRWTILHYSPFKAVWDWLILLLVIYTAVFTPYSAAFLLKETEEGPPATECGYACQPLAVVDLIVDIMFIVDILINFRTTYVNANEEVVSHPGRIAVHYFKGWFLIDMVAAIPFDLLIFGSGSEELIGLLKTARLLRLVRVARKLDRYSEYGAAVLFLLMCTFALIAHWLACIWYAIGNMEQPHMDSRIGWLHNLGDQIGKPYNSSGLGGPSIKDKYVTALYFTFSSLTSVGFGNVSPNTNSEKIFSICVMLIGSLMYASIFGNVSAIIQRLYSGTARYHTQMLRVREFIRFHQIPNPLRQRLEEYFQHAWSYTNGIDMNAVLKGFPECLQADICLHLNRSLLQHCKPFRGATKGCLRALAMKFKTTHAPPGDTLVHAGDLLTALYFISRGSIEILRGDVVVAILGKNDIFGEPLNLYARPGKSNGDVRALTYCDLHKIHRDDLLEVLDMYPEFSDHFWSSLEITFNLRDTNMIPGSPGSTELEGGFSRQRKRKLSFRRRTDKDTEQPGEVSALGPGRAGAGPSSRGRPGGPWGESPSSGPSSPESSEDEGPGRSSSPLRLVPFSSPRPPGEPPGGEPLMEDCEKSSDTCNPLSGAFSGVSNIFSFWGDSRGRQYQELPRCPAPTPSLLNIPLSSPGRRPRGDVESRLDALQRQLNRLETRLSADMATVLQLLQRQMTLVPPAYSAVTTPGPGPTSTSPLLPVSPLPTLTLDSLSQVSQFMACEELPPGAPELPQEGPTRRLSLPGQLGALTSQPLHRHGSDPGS
D(3) dopamine receptor, sequence (P35462 whole entry): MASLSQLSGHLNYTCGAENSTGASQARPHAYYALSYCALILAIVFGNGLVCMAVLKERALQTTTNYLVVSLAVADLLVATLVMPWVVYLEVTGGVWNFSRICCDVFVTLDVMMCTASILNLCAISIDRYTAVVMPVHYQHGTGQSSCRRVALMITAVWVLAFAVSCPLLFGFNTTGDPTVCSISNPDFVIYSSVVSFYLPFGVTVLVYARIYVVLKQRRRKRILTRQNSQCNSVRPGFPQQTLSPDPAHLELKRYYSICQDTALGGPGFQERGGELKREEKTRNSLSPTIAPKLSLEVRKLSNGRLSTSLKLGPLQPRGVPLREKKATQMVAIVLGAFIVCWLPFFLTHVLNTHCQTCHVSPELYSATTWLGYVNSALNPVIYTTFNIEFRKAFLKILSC
D(2) dopamine receptor, sequence (P14416 whole entry): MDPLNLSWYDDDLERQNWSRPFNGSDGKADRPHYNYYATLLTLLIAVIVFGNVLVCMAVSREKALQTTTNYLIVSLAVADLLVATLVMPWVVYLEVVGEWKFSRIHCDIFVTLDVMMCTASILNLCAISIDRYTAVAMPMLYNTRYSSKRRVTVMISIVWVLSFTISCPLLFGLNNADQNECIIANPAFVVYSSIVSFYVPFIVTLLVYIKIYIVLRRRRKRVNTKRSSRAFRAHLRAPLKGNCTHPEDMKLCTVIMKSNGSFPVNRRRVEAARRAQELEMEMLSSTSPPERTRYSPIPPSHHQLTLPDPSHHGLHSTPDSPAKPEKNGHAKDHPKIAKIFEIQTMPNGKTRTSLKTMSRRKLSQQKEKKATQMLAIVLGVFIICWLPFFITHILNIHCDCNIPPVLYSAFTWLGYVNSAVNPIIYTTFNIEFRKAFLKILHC
Cannabinoid receptor 2 (Mus musculus), sequence (P47936 whole entry): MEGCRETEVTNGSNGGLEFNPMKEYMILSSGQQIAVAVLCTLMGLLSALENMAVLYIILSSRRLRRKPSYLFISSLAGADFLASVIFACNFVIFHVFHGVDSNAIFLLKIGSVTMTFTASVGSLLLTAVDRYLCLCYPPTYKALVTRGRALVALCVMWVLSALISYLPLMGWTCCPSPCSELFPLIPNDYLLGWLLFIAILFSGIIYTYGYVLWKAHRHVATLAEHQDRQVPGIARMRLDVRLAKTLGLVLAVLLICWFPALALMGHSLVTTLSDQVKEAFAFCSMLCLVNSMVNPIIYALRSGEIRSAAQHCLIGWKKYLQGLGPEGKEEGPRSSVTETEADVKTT
Cannabinoid receptor 1 (Mus musculus), sequence (P47746 whole entry): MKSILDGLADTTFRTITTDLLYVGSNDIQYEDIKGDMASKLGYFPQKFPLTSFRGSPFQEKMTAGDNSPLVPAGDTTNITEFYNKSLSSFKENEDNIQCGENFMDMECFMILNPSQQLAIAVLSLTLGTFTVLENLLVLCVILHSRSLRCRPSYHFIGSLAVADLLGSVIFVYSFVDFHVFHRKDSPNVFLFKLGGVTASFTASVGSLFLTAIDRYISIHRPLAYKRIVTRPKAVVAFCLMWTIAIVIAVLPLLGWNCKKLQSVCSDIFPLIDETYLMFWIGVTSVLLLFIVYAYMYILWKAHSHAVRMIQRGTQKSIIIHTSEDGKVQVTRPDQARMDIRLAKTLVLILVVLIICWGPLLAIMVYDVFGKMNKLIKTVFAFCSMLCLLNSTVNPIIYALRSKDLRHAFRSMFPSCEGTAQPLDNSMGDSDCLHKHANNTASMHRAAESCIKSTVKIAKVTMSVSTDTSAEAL

| SMILES | IC50 [1] [µM] | Ki [2] [µM] | Ki (D(2) dopamine receptor) [µM] | Ki (D(3) dopamine receptor) [µM] | IC50 [3] [µM] | also measured |
| --- | --- | --- | --- | --- | --- | --- |
| NC(=O)c1ccn(-c2cccc(OC(=O)NCCCN3CCN(c4ccccc4)CC3)c2)c1 | 0.094 | 0.025 | 0.066 | 0.034 | 3.5 | – |
| Cc1cc(C(N)=O)c(-c2cccc(OC(=O)NCCN3CCN(c4ccccc4)CC3)c2)[nH]1 | 0.195 | 0.05 | – | – | – | – |
| NC(=O)c1ccn(-c2cccc(NC(=O)NCCN3CCN(c4ccccc4)CC3)c2)c1 | 1.6 | 0.42 | – | – | – | – |
| Cn1c(C(N)=O)ccc1-c1cccc(OC(=O)NCCN2CCN(c3ccccc3)CC2)c1 | 0.791 | 0.203 | 0.056 | 0.076 | 6.4 | – |
| Cc1cc(C(N)=O)c(-c2cccc(OC(=O)NCCN3CCN(c4ccccc4)CC3)c2)o1 | 0.00089 | 0.00023 | 0.138 | 0.105 | < 0.1 | pIC50 ([3]; hek293): > 7; inhibition [4]: inactive; inhibition [5]: inactive; inhibition [6]: inactive; solubility [7]: 991 µM (≈ 444 µg/mL); solubility [8]: 2 µM (≈ 0.897 µg/mL); remaining at 24 h [9]: 99.9%; IC50 (NIH3T3): 68 µM; IC50 (U373 MG): 23 µM; K [10]: 0.03482 ×10⁻¹ /min; microsomal CLint at 5 µM [11]: 59.2 µL/min/mg; half-life at 5 µM [12]: 19.9 min; K [13]: 0.02842 ×10⁻¹ /min; microsomal CLint at 5 µM [14]: 47.4 µL/min/mg; half-life at 5 µM [15]: 24.4 min; Activity (IMR-32 [16]): Non-Toxic; Activity (IMR-32 [17]): Active; Activity (IMR-32 [18]): Active; Retention_time [19]: 9.004 min |
| Cc1cc(C(N)=O)c(-c2cccc(OC(=O)NCCN3CCN(c4ccccc4)CC3)c2)n1C | 0.175 | 0.046 | – | – | – | – |
